Experimental data pooled from the literature.
Lines come from different studies, so protocols differ. Values after ≈ are worked out from the molar mass of the structure shown.
Organism: Staphylococcus epidermidis

SMILES	read-out	method	strain	time	notes	endpoint	value
CCCCCC/C=C\CCCCCCCCCc1cc(O)cc(O)c1	microbial growth	broth dilution	ATCC35984		drug-resistant strain	MIC	> 64 µg/mL
CN[C@H](CC(C)C)C(=O)N[C@H]1C(=O)N[C@@H](CC(N)=O)C(=O)N[C@H]2C(=O)N[C@H]3C(=O)N[C@H](C(=O)N[C@H](C(=O)O)c4cc(O)cc(O)c4-c4cc3ccc4O)[C@H](O)c3ccc(c(Cl)c3)Oc3cc2cc(c3O[C@@H]2O[C@H](CO)[C@@H](O)[C@H](O)[C@H]2O[C@H]2C[C@](C)(N)[C@H](O)[C@H](C)O2)Oc2ccc(cc2Cl)[C@H]1O	microbial growth	broth dilution	12228	16 h		MIC	1.56 µM
Cc1c(NN=C(C#N)C2=NC(=O)CS2)c(=O)n(-c2ccccc2)n1C	microbial killing	broth dilution				MBC	1 µg/mL (≈ 2.82 µM)
CN[C@H](CC(C)C)C(=O)N[C@H]1C(=O)N[C@@H](CC(N)=O)C(=O)N[C@H]2C(=O)N[C@H]3C(=O)N[C@H](C(=O)N[C@H](C(=O)O)c4cc(O)cc(O)c4-c4cc3ccc4O)[C@H](O)c3ccc(c(Cl)c3)Oc3cc2cc(c3O[C@@H]2O[C@H](CO)[C@@H](O)[C@H](O)[C@H]2O[C@H]2C[C@](C)(N)[C@H](O)[C@H](C)O2)Oc2ccc(cc2Cl)[C@H]1O	microbial growth	broth dilution	12228			MIC	0.78 µM
Cc1ccc2[nH]c3c(c2c1)CCCC3NCCc1ccc(O)cc1 (centres unmarked)	microbial growth	broth dilution	MRSE			MIC	16 µg/mL
CN[C@H](CC(C)C)C(=O)N[C@H]1C(=O)N[C@@H](CC(N)=O)C(=O)N[C@H]2C(=O)N[C@H]3C(=O)N[C@H](C(=O)N[C@H](C(=O)O)c4cc(O)cc(O)c4-c4cc3ccc4O)[C@H](O)c3ccc(c(Cl)c3)Oc3cc2cc(c3O[C@@H]2O[C@H](CO)[C@@H](O)[C@H](O)[C@H]2O[C@H]2C[C@](C)(N)[C@H](O)[C@H](C)O2)Oc2ccc(cc2Cl)[C@H]1O	microbial growth		ATCC14990			MIC	0.5 µg/mL
Cc1ccc2[nH]c3c(c2c1)CCCC3NCCc1ccc(Br)cc1 (centres unmarked)	microbial growth	broth dilution	MRSE			MIC	4 µg/mL
CCCCCCCCCC(=O)N[C@@H](Cc1c[nH]c2ccccc12)C(=O)N[C@H](CC(N)=O)C(=O)N[C@@H](CC(=O)O)C(=O)N[C@@H]1C(=O)NCC(=O)N[C@@H](CCCN)C(=O)N[C@@H](CC(=O)O)C(=O)N[C@H](C)C(=O)N[C@@H](CC(=O)O)C(=O)NCC(=O)N[C@H](CO)C(=O)N[C@@H]([C@H](C)CC(=O)O)C(=O)N[C@@H](CC(=O)c2ccccc2N)C(=O)O[C@@H]1C	microbial growth	broth dilution	ATCC35984		drug-resistant strain	MIC	1 µg/mL
